Sampled rows, rich in hits. Any-hit rate of the full collection: about 6.8%.
AI-2 QS modul: Vibrio harveyi AI-2 quorum sensing modulation. activity change, % at 7.5 µM. AID 2094. Vibrio harveyi JMH597 AI-2 luminescence/OD600 ratio, 9 h; active compounds read low; strain lacks LuxN and CqsS sensors; 0 = neutral-control median. hit rate 0.4% among 300,000; in the data active = activity change below about -75%, passing the limit was not always enough; inconclusive = no clear call, values can overlap the other calls;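 also: luminescence divided by OD600 gain over 9 h not by final OD600 alone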
core dimer inh: HCV core protein dimerization inhibition; hit rate 0.33% among 300,000; inhibition, % at 5 µM; AID 1899; TR-FRET GST/Flag-core106 dimerization, 1536-well;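 active = inhibition above the mean of all tested compounds plus 3 SD, set per screening campaign, cut at about 45% in these data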
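Assay system: GST-tagged and Flag-tagged HCV core protein residues 1-106 / Times: compound-protein-antibody incubation 4 h at 22.5 °C / Signal: time-resolved FRET, ex 340 nm, em 617 and 671 nm / Evaluation: % inhibition based on acceptor/donor emission ratio / Benchmarks: wells lacking GST-core106 and wells with excess unlabelled core106 / Repeats: singlicate, one well per compound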
HSF1 inh: HSF1 inhibition. NIH3T3-HGL HSE-luciferase, MG132-induced, luminescence 8 h; active compounds read low. activity change, negative = inhibition, % at 7.5 µM (by protocol). hit rate 0.77% among 300,000. AID 2098;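 active = more than half of replicate wells show activity change below -50%, luminescence cut by over half; inconclusive = some wells, but at most half, below -50%; inactive = no replicate well below -50%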;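 also: luciferase reports HSF-1 transcriptional activity via heat shock element; 0% = median of DMSO wells and -100% = zero luminescence signal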
ALR H2O2 inh: human ALR oxidase inhibition via reduced H2O2; P55789; purified ALR, DTT oxidation, H2O2 HRP-luminol luminescence; inhibition, % (test concentration not listed); hit rate 3.8% among 290,000; AID 485317;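 active = mean replicate inhibition above about 79%, with every replicate also reaching it, limit read from the data; inconclusive = only one of the two criteria met; inactive = mean below limit and not every replicate reaching it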
Target sequence (P55789 whole entry, looked up): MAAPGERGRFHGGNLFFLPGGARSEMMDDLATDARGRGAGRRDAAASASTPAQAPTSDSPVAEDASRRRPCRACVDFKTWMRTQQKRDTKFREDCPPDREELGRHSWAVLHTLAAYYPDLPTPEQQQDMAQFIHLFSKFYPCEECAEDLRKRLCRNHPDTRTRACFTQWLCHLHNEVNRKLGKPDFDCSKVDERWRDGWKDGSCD
PHOSPHO1 inh: inhibitors of human PHOSPHO1 phosphatase; Q8TCT1; recombinant PHOSPHO1, absorbance phosphatase assay; inhibition, % at 13.3 µM; hit rate 1.1% among 290,000; AID 1565; in the data active = inhibition above about 60%
Target sequence (Q8TCT1 whole entry, looked up): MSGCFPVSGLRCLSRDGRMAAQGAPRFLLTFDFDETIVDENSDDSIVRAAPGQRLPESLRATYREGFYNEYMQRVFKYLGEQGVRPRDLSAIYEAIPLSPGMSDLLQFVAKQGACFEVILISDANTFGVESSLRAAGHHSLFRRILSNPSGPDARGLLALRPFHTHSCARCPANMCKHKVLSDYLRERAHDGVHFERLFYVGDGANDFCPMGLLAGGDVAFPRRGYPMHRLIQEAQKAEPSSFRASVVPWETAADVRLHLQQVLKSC
HSF-1 act: increases HSF-1 driven luciferase reporter signal; NIH3T3-HGL HSF-1 luciferase reporter, MG132, 8 h; 100% = twice DMSO control signal; hit rate 1.7% among 300,000; AID 504408; activation, % at 9 µM;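 active = mean replicate activation of at least 50% with a set share of replicates each reaching 50%; inconclusive = only one of those two conditions met; inactive = mean below 50% and too few replicates reaching it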;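 also: 0% = median of the neutral control wells and 100% = twice that signal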
The depositor's hits bear a star; ? = inconclusive; . = not tested or not shown.

SMILES | AI-2 QS modul | core dimer inh | HSF1 inh | ALR H2O2 inh | PHOSPHO1 inh | HSF-1 act
CCN(CC)S(=O)(=O)c1cccc(C(=O)NC(C)C(c2cccs2)N2CCCC2)c1 (stereo unspecified) | 14.6 | -1.9 | 3.3 | 0.7 | 39.9 | -13.6
COc1cc(OC)cc(C(=O)NC(=S)NNC(=O)[C@H]2C[C@@H]2c2ccccc2)c1 | 69.8 | -5.0 | -0.5 | 99.0* | 34.2 | 2.5
NC(=O)c1ccc(CSc2nc3ccccc3s2)cc1 | 4.3 | 14.3 | 29.9 | 92.2* | 5.1 | 43.1
CC1(CCc2ccccc2)NC(=S)N(c2ccccc2)N1 (stereo unspecified) | -12.3 | -3.2 | 0.2 | 98.7* | -29.7 | 37.9
Cc1ccc(C(=O)/C=C/c2cn(CN3CCN(C)CC3)c3ccccc23)cc1 | -3.8 | 1.3 | 25.5 | -1.1 | 9.7 | 59.7*
COc1cccc(/C=C2\SC(=O)N(CC(=O)NCCCn3ccnc3)C2=O)c1 | 18.4 | 0.5 | 10.8 | 98.9* | 32.4 | 9.5
COc1cc(SC)ccc1C(=O)NCCCn1ccnc1 | 10.9 | 1.3 | 4.5 | -7.5 | 3.3 | 36.2
Cc1ccc[n+](CC(=O)Nc2ccc([N+](=O)[O-])cc2)c1 | -0.2 | 1.7 | -0.7 | ? | -5.8 | -22.6
CCCc1cc(=O)oc2c3c(cc(OCC(=O)N[C@@H](C)C(=O)O)c12)OC(C)(C)CC3 | 3.4 | -16.7 | 17.6 | -1.5 | 32.7 | 66.7*
CCOC(=O)CN1NC2(CCCC(C)C2)NC1=S (stereo unspecified) | 7.4 | -3.6 | -4.8 | -1.1 | 90.9* | 9.5
O=C(CCl)N1N=C(c2ccco2)CC1c1cccs1 (stereo unspecified) | -7.5 | 14.7 | 28.7 | 7.6 | -6.0 | 54.8*
O=C(NCc1cccnc1)c1cc2ccccc2oc1=O | 8.1 | -1.9 | -4.1 | -5.6 | 7.2 | 23.1
CCOC(=O)N1CCN(c2c(N3CCN(C(=O)OCC)CC3)c(=O)c2=O)CC1 | 17.5 | -2.6 | 0.2 | -1.8 | 20.0 | -15.3
Cc1c(C(=O)NN2CCN(C)CC2)cccc1[N+](=O)[O-] | 10.6 | -5.6 | 2.2 | 1.4 | 60.5* | 34.2
CC1CCCC(C)N1C(=O)CSc1nc2ccccc2s1 (stereo unspecified) | 48.6 | 12.7 | 10.2 | 98.0* | 9.7 | 16.9
COc1cc(/C=C/C(=O)/C=C(O)/C=C/c2ccc(O)c(OC)c2)ccc1O | . | . | . | 0.4 | . | .
Cc1c(CCC(=O)O)c(=O)oc2cc3occ(-c4ccc(F)cc4)c3cc12 | 31.8 | 17.0 | -1.7 | 97.5* | 8.7 | -4.0
NNC(=O)c1sc(-c2ccc(Cl)cc2)cc1N | 28.3 | -0.9 | 23.2 | 97.6* | 13.3 | 26.2
CN1c2ccccc2C(O)=C(C(=S)Nc2ccc(Cl)cc2)S1(=O)=O | 11.3 | 15.1 | 27.5 | . | 36.3 | 59.9*
CC(=O)Nc1cccc(NC(=O)CSc2nc(=O)n(CCCN3CCOCC3)c3c2CCC3)c1 | -0.4 | 4.3 | -6.1 | 98.1* | . | 11.8
CCN(CC(=O)NCc1cccs1)C(=O)c1ccc(-c2cccc(C(F)(F)F)c2)o1 | 8.4 | 5.2 | 0.2 | 0.9 | . | 11.8
COc1ccc(N(CC(=O)NC2CCCCC2)C(=O)CCCC(=O)Nc2ccccn2)cc1 | 40.1 | -0.2 | -0.2 | . | 19.0 | 8.5
CCCCCC1CCC(c2n[nH]c(=S)n2C)CC1 (stereo unspecified) | 22.4 | 1.9 | -6.4 | -2.1 | -13.2 | 7.1
O=C(CSc1nc(O)cc(=O)n1C1CCCC1)Nc1cccc(Cl)c1Cl | 23.9 | 0.6 | 16.8 | 99.1* | 37.3 | 40.7
O=C(COC(=O)CNC(=O)c1ccccc1)NCCCc1ccccc1 | . | . | . | 0.3 | . | .
SMILES | AI-2 QS modul | core dimer inh | HSF1 inh | ALR H2O2 inh | PHOSPHO1 inh | HSF-1 act
COc1ccc(C2CC(c3ccccc3)=NN2c2ccccc2)c(C(=O)O)c1OC (stereo unspecified) | -5.6 | -4.1 | -3.6 | 98.6* | 16.1 | 4.4
CC(C)Cc1ccc(C(C)NC(=O)Cc2ccc(S(=O)(=O)N3CCOCC3)s2)cc1 (stereo unspecified) | 7.4 | 8.5 | 4.6 | -13.7 | . | -2.1
COc1ccccc1/C=C1/C(=O)ON=C1C | 13.3 | -3.1 | -5.2 | 97.8* | . | 0.0
COc1cc(/C=C2\S/C(=N/S(=O)(=O)Cc3ccccc3)NC2=O)c([N+](=O)[O-])cc1OC | 15.9 | -4.3 | -11.1 | 21.4 | 1.5 | -1.1
Cn1c(SCc2ccc(Br)cc2)nc2c(c1=O)SCC2 | 1.4 | 7.5 | 19.9 | 98.2* | -0.3 | 24.7
CCOC(=O)c1c(N)sc2c(O)c(Br)ccc12 | 43.5 | -11.7 | -93.9* | 97.7* | 16.8 | -94.9
CCOC(=O)c1c(C)[n+]([O-])c2ccc3c(non3O)c12 | 3.9 | -11.7 | 9.7 | 7.6 | 16.5 | 47.4
Cc1ccc(CN(CC(=O)NC(C)(C)C)C(=O)CNC(=O)c2cccs2)cc1 | 1.3 | 2.1 | 2.0 | -4.9 | 32.3 | 30.8
COc1cccc(CN2CC(C(=O)NCCCn3ccnc3C)CCC2=O)c1 (stereo unspecified) | 11.8 | 0.5 | -1.8 | 1.9 | 22.6 | 6.3
Cc1oc(-c2ccc(Cl)cc2)nc1CSCC(=O)NC1CCN(Cc2ccccc2)CC1 | 13.8 | -5.0 | 0.8 | 97.7* | 18.3 | 0.6
CC1=C([N+](=O)[O-])C(c2ccc(O)c(O)c2)NC(=O)N1 (stereo unspecified) | 13.2 | 1.6 | -2.1 | 98.7* | 26.5 | -2.5
CNCCNC[C@H](Cc1cccc2ccccc12)NCCc1ccccc1 | . | . | . | -4.2 | . | .
CCOc1ccc(CCNC(=O)CS(=O)Cc2nc(-c3ccc(C)cc3)oc2C)cc1 (stereo unspecified) | 10.0 | -13.5 | 3.8 | 99.2* | 20.7 | 0.9
Nc1ccc(Oc2ccc3c(c2)OCO3)cc1 | 10.8 | 13.2 | 0.6 | 98.9* | 60.9* | -13.6
Cc1cccc(C(C)C)c1NC(=O)c1c(-c2ccccc2)noc1C | 6.4 | -0.5 | 4.7 | -0.7 | 26.3 | 46.0
c1ccc(CSCc2cn3ccsc3n2)cc1 | 24.4 | -2.8 | 21.7 | 47.9 | -1.4 | 20.9
COc1ccc(CCN2CC(C(=O)Nc3cc(F)ccc3F)CC2=O)cc1OC (stereo unspecified) | 23.9 | 0.0 | 2.2 | -0.6 | . | -8.5
O=C(CSc1cccc[n+]1[O-])NC1CCCCC1 | . | . | . | -8.2 | . | .
CC(C)CNC(=O)C(=O)N/N=C/c1cccs1 | 4.8 | -2.2 | 2.9 | 82.3* | 13.5 | 12.5
Cc1ccc(S(=O)(=O)/N=C2/NC(=O)/C(=C/c3ccc(Br)o3)S2)cc1 | 67.5 | 10.5 | 0.3 | 54.1 | 20.8 | -0.6
O=C(/C=C/c1ccc(Br)cc1)NC(=O)c1ccccc1O | 15.7 | 14.1 | 127.3 | 0.2 | 38.9 | 160.7*
O=C(CN1C(=O)c2ccccc2S1(=O)=O)c1ccccc1F | 12.6 | -12.4 | -52.0* | -10.1 | 38.1 | -61.0
CC(=O)Nc1ccc(C)cc1 | . | . | . | 8.6 | . | .
Cn1c(=S)n(/N=C/c2ccc3c(c2)OCO3)c2ccccc21 | . | 10.9 | . | 4.9 | 46.6 | .
CCOC(=O)C1(Cc2cccc(OC)c2)CCCN(Cc2nccn2CC)C1 (stereo unspecified) | 15.8 | -4.7 | 2.8 | -8.6 | 60.1* | 1.0
